PMC9933479 (ACS Omega, 2023)
Like-named read-outs stand apart in the source and are kept apart here.

What was measured:
Experiment in all cases: MTT assay, cytotoxicity/growth inhibition
[1] = tested on: PC-3 (prostate carcinoma); type: cell-based; conditions: Homo sapiens; for inhibition at 20 µM: 48 h, read-out: Cytotoxic Activity (% Growth Inhibition)
Outline: (§1)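 Cells were grown in RPMI (A549, HCT-116, PC-3) or DMEM (MCF-7) with 10% FBS at 37 °C and 5% CO2. Seeding per well was […] and PC-3 8 × 10^4 cells. […] MTT 250 μg/mL, 4 h; DMSO; A570; triplicate; mean ± SE.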

[2] = tested on: MCF-7 (breast carcinoma); type: cell-based; conditions: Homo sapiens; for IC50: MCF7; for inhibition at 20 µM: MCF7, 48 h, read-out: Cytotoxic Activity (% Growth Inhibition)
Outline: as §1

[3] = tested on: A549 (lung carcinoma); type: cell-based, human; conditions: for IC50 / inhibition at 20 µM: Homo sapiens; for IC50: A549; for inhibition at 20 µM: A549, 48 h
Outline: as §1

[4] = tested on: HCT-116 (colon carcinoma); type: cell-based; conditions: Homo sapiens; for IC50: HCT-116; for inhibition at 20 µM: HCT-116, 48 h, read-out: Cytotoxic Activity (% Growth Inhibition)
Outline: as §1

[5] = read-out: Cytotoxic Activity (% Growth Inhibition), A549, 20 μM concentration, MTT, 48 h

Compound	IC50 [1]	inhibition at 20 µM [1]	IC50 [2]	inhibition at 20 µM [2]	IC50 [3]	inhibition at 20 µM [3, 5]	IC50 [4]	inhibition at 20 µM [4]	inhibition at 20 µM ([3]; read-out: Cytotoxic Activity (% Growth Inhibition))	Cytotoxic Activity (% Growth Inhibition) ([3]; A549, 20 μM concentration, MTT, 48 h, 20 µM)
COc1cc(OC)cc(C(=O)OCC2=CCC3[C@](C)(CO)[C@H](O)CC[C@@]3(C)[C@@H]2/C=C/C2=CCOC2=O)c1 (stereo partly drawn) [Compound 9j, ((1S,5R,6R,8aR)-6-Hydroxy-5-(hydroxymethyl)-5,8a-dimethyl-1-((E)-2-(2-oxo-2,5 dihydrofuran-3-yl)vinyl)-1,4,4a,5,6,7,8,8a-octahydronaphthalen-2-yl)methyl 3,5-Dimethoxybenzoate]	6.1 µM	70 ± 0.82%	16.6 µM	51 ± 0.49%	> 20 µM	8.7 ± 0.45%	> 20 µM	23.9 ± 0.49%	–	–
COc1ccc(C(=O)OCC2=CCC3[C@](C)(CO)[C@H](O)CC[C@@]3(C)[C@@H]2/C=C/C2=CCOC2=O)cc1Cl (stereo partly drawn) [Compound 9l, ((1S,5R,6R,8aR)-6-Hydroxy-5-(hydroxymethyl)-5,8a-dimethyl-1-((E)-2-(2-oxo-2,5-dihydrofuran-3-yl)vinyl)-1,4,4a,5,6,7,8,8a-octahydronaphthalen-2-yl)methyl 3-Chloro-4-methoxybenzoate]	5.7 µM	71.4 ± 0.56%	17.8 µM	47 ± 0.24%	> 20 µM	3.3 ± 0.63%	> 20 µM	27.5 ± 0.94%	–	–
C[C@]1(CO)C2CC=C(COC(=O)c3ccc(Br)cc3F)[C@@H](/C=C/C3=CCOC3=O)[C@]2(C)CC[C@H]1O (stereo partly drawn) [Compound 9m, ((1S,5R,6R,8aR)-6-Hydroxy-5-(hydroxymethyl)-5,8a-dimethyl-1-((E)-2-(2-oxo-2,5-dihydrofuran-3-yl)vinyl)-1,4,4a,5,6,7,8,8a-octahydronaphthalen-2-yl)methyl 4-Bromo-2-fluorobenzoate]	7.6 µM	78.9 ± 0.96%	> 20 µM	8 ± 0.85%	> 20 µM	14.9 ± 0.24%	> 20 µM	23.1 ± 0.84%	–	–
C[C@]1(CO)C2CC=C(COC(=O)c3ccccc3C(F)(F)F)[C@@H](/C=C/C3=CCOC3=O)[C@]2(C)CC[C@H]1O (stereo partly drawn) [Compound 9n, ((1S,5R,6R,8aR)-6-Hydroxy-5-(hydroxymethyl)-5,8a-dimethyl-1-((E)-2-(2-oxo-2,5-dihydrofuran-3-yl)vinyl)-1,4,4a,5,6,7,8,8a-octahydronaphthalen-2-yl)methyl 2-(Trifluoromethyl)benzoate]	5.7 µM	72.2 ± 0.41%	> 20 µM	18 ± 0.58%	> 20 µM	5.6 ± 0.14%	> 20 µM	44.9 ± 0.78%	–	–
C[C@]1(CO)C2CC=C(COC(=O)Cc3ccccc3)[C@@H](/C=C/C3=CCOC3=O)[C@]2(C)CC[C@H]1O (stereo partly drawn) [Compound 9o, ((1S,5R,6R,8aR)-6-Hydroxy-5-(hydroxymethyl)-5,8a-dimethyl-1-((E)-2-(2-oxo-2,5-dihydrofuran-3-yl)vinyl)-1,4,4a,5,6,7,8,8a-octahydronaphthalen-2-yl)methyl 2-Phenylacetate]	–	15 ± 0.72%	–	29.2 ± 0.29%	–	–	–	0%	43.4 ± 0.19%	–
C[C@]1(CO)C2CC=C(COC(=O)Cc3ccc(F)cc3)[C@@H](/C=C/C3=CCOC3=O)[C@]2(C)CC[C@H]1O (stereo partly drawn) [Compound 9p, ((1S,5R,6R,8aR)-6-Hydroxy-5-(hydroxymethyl)-5,8a-dimethyl-1-((E)-2-(2-oxo-2,5-dihydrofuran-3-yl)vinyl)-1,4,4a,5,6,7,8,8a-octahydronaphthalen-2-yl)methyl 2-(4-Fluorophenyl)acetate]	–	44 ± 0.89%	–	12 ± 0.85%	–	32.6 ± 0.96%	–	27.6 ± 0.31%	–	–
C[C@]1(CO)C2CC=C(COC(=O)Cc3ccc(Cl)cc3)[C@@H](/C=C/C3=CCOC3=O)[C@]2(C)CC[C@H]1O (stereo partly drawn) [Compound 9q, ((1S,5R,6R,8aR)-6-Hydroxy-5-(hydroxymethyl)-5,8a-dimethyl-1-((E)-2-(2-oxo-2,5-dihydrofuran-3-yl)vinyl)-1,4,4a,5,6,7,8,8a-octahydronaphthalen-2-yl)methyl 2-(4-Chlorophenyl)acetate]	–	38 ± 0.96%	–	28 ± 0.87%	–	47.2 ± 0.85%	–	19.3 ± 0.97%	–	–
C[C@]1(CO)C2CC=C(COC(=O)Cc3ccc(I)cc3)[C@@H](/C=C/C3=CCOC3=O)[C@]2(C)CC[C@H]1O (stereo partly drawn) [Compound 9r, ((1S,5R,6R,8aR)-6-Hydroxy-5-(hydroxymethyl)-5,8a-dimethyl-1-((E)-2-(2-oxo-2,5-dihydrofuran-3-yl)vinyl)-1,4,4a,5,6,7,8,8a-octahydronaphthalen-2-yl)methyl 2-(4-Iodophenyl)acetate]	–	10.6 ± 0.22%	–	12 ± 0.96%	–	2.4 ± 0.19%	–	27.2 ± 0.48%	–	–
Cc1ccc(CC(=O)OCC2=CCC3[C@](C)(CO)[C@H](O)CC[C@@]3(C)[C@@H]2/C=C/C2=CCOC2=O)cc1 (stereo partly drawn) [Compound 9t, ((1S,5R,6R,8aR)-6-Hydroxy-5-(hydroxymethyl)-5,8a-dimethyl-1-((E)-2-(2-oxo-2,5-dihydrofuran-3-yl)vinyl)-1,4,4a,5,6,7,8,8a-octahydronaphthalen-2-yl)methyl 2-(p-Tolyl)acetate]	–	52 ± 0.85%	–	5.2 ± 0.5%	–	49.7 ± 0.92%	–	13.9 ± 0.64%	–	–
COc1cc(CC(=O)OCC2=CCC3[C@](C)(CO)[C@H](O)CC[C@@]3(C)[C@@H]2/C=C/C2=CCOC2=O)cc(OC)c1OC (stereo partly drawn) [Compound 9u, ((1S,5R,6R,8aR)-6-Hydroxy-5-(hydroxymethyl)-5,8a-dimethyl-1-((E)-2-(2-oxo-2,5-dihydrofuran-3-yl)vinyl)-1,4,4a,5,6,7,8,8a-octahydronaphthalen-2-yl)methyl 2-(3,4,5-Trimethoxyphenyl)acetate]	–	48.7 ± 0.96%	–	69 ± 0.58%	–	32.6 ± 0.38%	–	35.9 ± 0.87%	–	–
C[C@]1(CO)C2CC=C(COC(=O)Cc3ccc(Cl)c(Cl)c3)[C@@H](/C=C/C3=CCOC3=O)[C@]2(C)CC[C@H]1O (stereo partly drawn) [Compound 9v, ((1S,5R,6R,8aR)-6-Hydroxy-5-(hydroxymethyl)-5,8a-dimethyl-1-((E)-2-(2-oxo-2,5-dihydrofuran-3-yl)vinyl)-1,4,4a,5,6,7,8,8a-octahydronaphthalen-2-yl)methyl 2-(3,4-Dichlorophenyl)acetate]	> 20 µM	26.5 ± 0.54%	> 20 µM	29 ± 0.78%	7.5 µM	72%	> 20 µM	5.7 ± 6.1%	–	72.7 ± 0.54%
CCCCCCCC(=O)OCC1=CCC2[C@](C)(CO)[C@H](O)CC[C@@]2(C)[C@@H]1/C=C/C1=CCOC1=O (stereo partly drawn) [Compound 9w, ((1S,5R,6R,8aR)-6-Hydroxy-5-(hydroxymethyl)-5,8a-dimethyl-1-((E)-2-(2-oxo-2,5-dihydrofuran-3-yl)vinyl)-1,4,4a,5,6,7,8,8a-octahydronaphthalen-2-yl)methyl Octanoate]	–	67 ± 0.75%	–	25 ± 0.36%	–	16.8 ± 0.93%	–	23.9 ± 0.58%	–	–
CCCCCCCCCC(=O)OCC1=CCC2[C@](C)(CO)[C@H](O)CC[C@@]2(C)[C@@H]1/C=C/C1=CCOC1=O (stereo partly drawn) [Compound 9x, ((1S,5R,6R,8aR)-6-Hydroxy-5-(hydroxymethyl)-5,8a-dimethyl-1-((E)-2-(2-oxo-2,5-dihydrofuran-3-yl)vinyl)-1,4,4a,5,6,7,8,8a-octahydronaphthalen-2-yl)methyl Decanoate]	–	24 ± 0.83%	–	46 ± 0.84%	–	23.2 ± 0.74%	–	2.7 ± 0.51%	–	–
CCCCCCCCCCCC(=O)OCC1=CCC2[C@](C)(CO)[C@H](O)CC[C@@]2(C)[C@@H]1/C=C/C1=CCOC1=O (stereo partly drawn) [Compound 9y, ((1S,5R,6R,8aR)-6-Hydroxy-5-(hydroxymethyl)-5,8a-dimethyl-1-((E)-2-(2-oxo-2,5-dihydrofuran-3-yl)vinyl)-1,4,4a,5,6,7,8,8a-octahydronaphthalen-2-yl)methyl Dodecanoate]	–	66 ± 0.47%	–	38 ± 0.18%	–	1.6 ± 0.98%	–	4.6 ± 0.44%	–	–
